Most compounds without a hit are left out; they make up all but 1.9% or so of the library.
MT1-MMP act inh: MT1-MMP (human) activation inhibition. P50281. HT1080 RFP-PRO-GFP cells, GFP/RFP ratio fluorescence, overnight; percent of plate control window, DMSO zero. GFP/RFP ratio change, % at 20 µM. actives 0.061% (n = 360,000);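 active = GFP/RFP ratio change of at least 30% with cell ATP level not reduced by more than half and red fluorescence within 50% of control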
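Test system: HT1080 RFP-PRO-GFP cells; Benchmarks: DMSO and RFP-L50D-GFP cell wells; Timing: cells overnight before dosing, compound overnight, 37 °C, 5% CO2; Compound: one 20 µM compound dose with 1% DMSO; Read-out: GFP/RFP fluorescence ratio.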
NR2E3 ag-1: agonists of human nuclear receptor NR2E3; Q9Y5X4; GST-NR2E3/biotin-RetCOR TR-FRET, 1536-well; inhibition of corepressor binding, % at 4.78 µM; actives 0.12% (n = 320,000); AID 2300;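 active = percent inhibition above the cutoff of mean plus 3 SD of all tested compounds, set per screening campaign, cut at about 20% in these data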;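 note: 0% = DMSO wells and 100% = biotin wells as full block of FRET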
Target sequence (Q9Y5X4 whole entry, looked up): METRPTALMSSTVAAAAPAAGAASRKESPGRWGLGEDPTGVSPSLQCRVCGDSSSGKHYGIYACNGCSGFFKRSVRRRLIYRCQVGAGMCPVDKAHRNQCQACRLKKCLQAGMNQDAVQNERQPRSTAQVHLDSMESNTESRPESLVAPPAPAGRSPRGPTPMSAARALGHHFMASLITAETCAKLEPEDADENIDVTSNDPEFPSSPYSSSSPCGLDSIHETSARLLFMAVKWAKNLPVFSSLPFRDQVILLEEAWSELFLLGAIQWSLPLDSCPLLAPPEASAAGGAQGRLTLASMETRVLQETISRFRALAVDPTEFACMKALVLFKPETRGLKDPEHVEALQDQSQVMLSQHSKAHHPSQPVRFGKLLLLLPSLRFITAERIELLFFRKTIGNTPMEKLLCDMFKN
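Material: NR2E3–RetCOR corepressor complex / Amount: 1.35 nM GST-NR2E3 / Medium: Tris pH 7.5 / Compound: single nominal compound dose of 4.8 µM / Incubation: 5 h at 4 °C / Technique: TR-FRET, Eu(K)-anti-GST donor, streptavidin-D2 acceptor, ex 340, em 617/671 nm / Read-out basis: percent loss of FRET ratio relative to control wells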
PG9 binder: binds the HIV-1 gp120 antibody PG9; TR-FRET gp120-PG9 antibody binding; actives 0.43% (n = 360,000); inhibition, % at 6.7 µM; in the data active = inhibition above about 8.5%
NR2E3 ag-2: activates human NR2E3 receptor | CHO-S Gal4-NCOR/VP16-NR2E3 two-hybrid, luciferase | inhibition of corepressor binding, % at 3.98 µM | actives 0.35% (n = 360,000) | AID 602229;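 active = inhibition above the mean of all tested compounds plus 3 SD, cut at about 70% in these data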;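 note: 0% = DMSO with NR2E3 transfected cells and 100% = cells lacking NR2E3 construct; higher means lower luciferase signal from less NR2E3 corepressor binding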
SKN-1 block: C. elegans SKN-1 inhibition; inhibition, % at 21.8 µM; C. elegans VP596 Pgst-4::GFP/RFP ratio, acrylamide-induced, 24 h; actives 0.49% (n = 360,000);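 active = interference check ratio from 0.5 to 1.5 plus GFP to RFP signal ratio inhibition reaching or exceeding a fixed threshold, cut at about 30% in these data, passing the limit was not always enough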
NR1D1 modulator: modulators of human Rev-erb alpha DNA binding; P20393; Rev-erbα–FITC-DNA binding, fluorescence polarization, 90 min; activity, % at 10 µM; actives 0.79% (n = 370,000); AID 1259318;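 active = activity above about 14%, limit read from the data; passing the limit was not always enough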;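 note: 0% = DMSO wells with 35 nM protein and 100% = DMSO wells with 750 nM protein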
NR2E3 ag conf: NR2E3 agonism confirmed in two-hybrid assay. shares compounds with NR2E3 ag-2. CHO-S mammalian two-hybrid NR2E3-NCOR, luciferase luminescence. inhibition, % at 3.98 µM. actives 51% (n = 2,300). AID 624378;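 active = average inhibition above a cutoff equal to the mean inhibition of all tested compounds plus one SD, cut at about 70% in these data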;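 note: 0% = DMSO in NR2E3 cells and 100% = DMSO in cells lacking NR2E3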
VP16 counter: counter-screen for NR2E3 agonists: GAL4-VP16 reporter inhibitors; shares compounds with NR2E3 ag-2; CHO-S GAL4-VP16 luciferase reporter, luminescence; inhibition, % at 3.98 µM; actives 29% (n = 2,300); AID 624379;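 active = mean inhibition above a cutoff equal to the average over all tested compounds plus one standard deviation, cut at about 70% in these data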;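 note: luciferase from a UAS reporter driven by GAL4-VP16 transactivation; 0% = DMSO with VP16-transfected cells and 100% = DMSO with cells lacking VP16; higher means less reporter light so more repression of VP16 activity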
Starred values were filed as active, the others as inactive; nt = no result given.

SMILES	MT1-MMP act inh	NR2E3 ag-1	PG9 binder	NR2E3 ag-2	SKN-1 block	NR1D1 modulator	NR2E3 ag conf	VP16 counter
COc1cc(S(=O)(=O)NCc2ccncc2)ccc1Br	5	4	1	95*	-15	-11	78*	68
Cc1ccc(C)c(NC(=O)CN(C)C(=O)c2cccc(S(=O)(=O)N3CCN(Cc4ccccc4)CC3)c2)c1	-4	0	0	59	6	0	51	48
N#Cc1ccccc1	2	1	-2	-10	11	-2	nt	nt
CCOc1ccc(/C(CCC(=O)O)=N/NC(=S)NCCc2ccccc2)cc1	2	1	1	53	-2	-1	-4	-2
CC(C)C[C@@H](CN1CCC[C@@H]1CN1C(=S)NC[C@@H]1Cc1ccc(O)cc1)N1C[C@H](Cc2ccccc2)N(CCc2ccccc2)C1=S	0	nt	nt	53	-2	nt	-3	25
Oc1c(Cl)cc(Cl)cc1Sc1cc(Cl)cc(Cl)c1O	nt	3	nt	nt	nt	0	nt	nt
CC(=O)c1c(C)[nH]c(C(=O)OCC(=O)Nc2ccc(C)cc2[N+](=O)[O-])c1C	-12	5	2	82*	1	-4	98*	90*
COc1ccc2c(c1)C(NC(=O)C(F)(F)F)CC21CCCCC1 (stereo not given)	nt	nt	0	nt	nt	-3	nt	nt
CC(=O)Nc1sc2c(c1-c1nc3ccccc3s1)CCN(C(C)=O)C2	nt	nt	nt	nt	nt	21	nt	nt
O=C(NCc1ccccc1CN1CCCC1)c1cccc(N2CCCC2=O)c1	-7	6	1	78*	-1	-2	-7	-9
Nc1ccn([C@@H]2O[C@H](C(=O)N[C@H](Cc3ccccc3)C(=O)N3CCN(C(=O)N4CCOCC4)CC3)[C@@H](O)[C@H]2O)c(=O)n1	nt	nt	0	nt	nt	8	nt	nt
CC(C)[C@H](NC(=O)c1cccs1)C(=O)N1CCC[C@H]1C(=O)NCc1ccccc1	nt	nt	-1	nt	nt	-2	nt	nt
CC(C)Cc1ccc(C(C)C(=O)Nc2ccccc2O)cc1 (stereo not given)	-10	2	-1	83*	-1	0	94*	82*
COc1ccc(CN(C)Cc2nc(Cc3cccc(F)c3)no2)c2cccnc12	5	3	-2	80*	2	-4	92*	81*
C#Cc1cccc(Nc2nc(NCc3ccccc3OC)nc3ccsc23)c1	-11	nt	1	68	5	0	92*	75*
Cc1nc2ccc(S(=O)(=O)NCC(=O)N(C)Cc3ccccc3F)cc2s1	nt	nt	nt	nt	nt	-7	nt	nt
CCN(CC)c1ccc(/C=C/c2ccc3ccc(OC)cc3[n+]2CC)cc1	29	-6	-34	64	86	-2	98*	77*
CCOc1ccc(NC(=O)CN2CCCN(c3ccc(OC)cc3)CC2)cc1	nt	nt	nt	nt	nt	0	nt	nt
COc1ccc(C2CC(=O)C(c3ccc([N+](=O)[O-])cc3)=CN2Cc2ccccc2)cc1 (stereo not given)	nt	nt	1	nt	nt	10	nt	nt
CCC(C)CNC(=O)CSc1nnc(-c2cccnc2)n1C1CCCCC1 (stereo not given)	nt	nt	nt	nt	nt	-3	nt	nt
CN(C)c1ccc(C=c2c3ccccc3n3c2cc(-c2ccccc2)[n+]3C)cc1	10	nt	-16	80*	83	-15	93*	68
Cc1cc(-c2n[nH]c(=S)n2N=Cc2cc(Br)ccc2F)n[nH]1	nt	nt	nt	nt	nt	-6	nt	nt
O=C(c1ccccc1)c1nn(-c2ccc(Cl)cc2)c(=O)cc1C(F)(F)F	-4	8	0	108*	21	-1	93*	67
Cn1cc(-c2ccccc2C(N)=O)c(=O)c2cc(Cl)ccc21	1	-1	0	11	-3	-1	nt	nt
C[C@H]1CN(C(=O)OC(C)(C)C)CCN1c1ccc(N2CC[C@H](O)C2)c(C#N)c1	nt	nt	-3	nt	nt	-5	nt	nt
SMILES	MT1-MMP act inh	NR2E3 ag-1	PG9 binder	NR2E3 ag-2	SKN-1 block	NR1D1 modulator	NR2E3 ag conf	VP16 counter
COc1ccc(CN(C)c2ccc(S(=O)(=O)N3CCN(C)CC3)cc2[N+](=O)[O-])cc1OC	15	3	2	94*	-12	-6	96*	85*
Cc1ccc(-c2ccc(S(=O)(=O)Nc3cccnc3)cc2)cc1	7	2	-2	65	-2	2	84*	69
O=c1c2ccccc2oc2cc(C#CC3(O)CCCCC3)ccc12	-1	2	0	70	19	-4	59	16
COc1ccc(NC(=O)CSc2nc3sc(C)cc3c(=O)n2C)c(OC)c1	1	-3	-1	62	-6	-9	46	37
Cn1nnnc1Sc1ncnc2scc(-c3ccccc3C(F)(F)F)c12	1	1	-1	58	9	3	45	50
CC1CCN(C(=O)c2ncn3c2C(=O)NC[C@H]3C)CC1	nt	nt	-1	nt	nt	-4	nt	nt
COC(=O)c1cc(S(=O)(=O)N2CCC(c3cc(OC)ccc3OC)C2)c[nH]1 (stereo not given)	-6	2	-1	81*	16	3	69	62
O=C(CNC(=O)c1cc(=O)[nH]c2ccc(S(=O)(=O)N3CCOCC3)cc12)Nc1ccc(F)c(F)c1	-4	nt	0	-26	8	0	nt	nt
CCOc1ccccc1NS(=O)(=O)c1ccc(-c2cnc(C3CC3)o2)cc1	9	2	0	60	-6	-2	11	6
Cc1ccccc1NC(=O)COC(=O)c1ccc2c(c1)OCCO2	-1	nt	0	-12	10	1	nt	nt
COc1cccc2oc3cc(C#CC4(O)CCCCC4)ccc3c(=O)c12	2	6	-1	-40	-6	-5	nt	nt
O=S(=O)(NCC1CCCO1)c1ccc(-c2ccc(S(=O)(=O)NCC3CCCO3)cc2)cc1 (stereo not given)	-4	3	1	67	10	-1	92*	73*
CCOc1cccc(/C=N/NC(=S)Nc2ccccc2[N+](=O)[O-])c1O	3	3	-1	83*	6	-3	53	26

Compound activity deposited in PubChem BioAssay by several laboratories.
